Measurements from ChEMBL document CHEMBL3352149, “Promiscuity and selectivity in covalent enzyme inhibition: a systematic study of electrophilic fragments” (J Med Chem, 2014).
Calls of active or inactive are those of the source. The calls are words filed in the database; no cut-off is given here.

Columns and labels:
[1] = tested on: Escherichia coli; assay: Inhibition of wild-type Escherichia coli MurE compound preincubated for 10 mins before substrate addition at 25 uM measured after 15 mins by LC-MS method
Method in brief: (§1)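 E. coli wild-type enzyme (4 nM) was preincubated with 25 μM compound for 10 min at 37 °C. Enzymatically generated nucleotide-sugar substrate (~200 μM) plus ATP (~200 μM), or NADPH 200 μM for MurB, was added for 10 min. Reactions were started with amino-acid cosubstrate (MurC–F) or EP-UNAG (MurB), run 15 min at 37 °C, and quenched with formic acid. Product was measured by negative-ESI LC-MS EIC peak area. MgCl2: MurC 10, MurD/E 2, MurF 5 mM; MurB had 5 mM KCl. All in 50 mM NH4HCO3, 0.07% BSA, 1% DMSO; triplicate.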

[2] = molecular target: Prothrombin (Bos taurus) (UniProt P00735); assay: Inhibition of Bovine thrombin using Boc-Val-Pro-Arg-AMC as substrate compound preincubated at 25 uM for 15 mins by fluorescence assay
Method in brief: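 Bovine thrombin (final 10 nM) was preincubated 15 min with 25 μM compound in 50 mM Tris-HCl pH 7.5, 150 mM NaCl, 0.05% Tween 20. The reaction was started with Boc-Val-Pro-Arg-AMC (50 μM final). Fluorescence (ex 355/em 460 nm) was monitored continuously for 10 min; activity taken as slope (RFU/s). Triplicate.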

[3] = molecular target: Genome polyprotein (West Nile virus) (UniProt P06935); assay: Inhibition of West Nile virus NS2B-NS3 protease at 50 uM
Genome polyprotein (West Nile virus), sequence (P06935 whole entry): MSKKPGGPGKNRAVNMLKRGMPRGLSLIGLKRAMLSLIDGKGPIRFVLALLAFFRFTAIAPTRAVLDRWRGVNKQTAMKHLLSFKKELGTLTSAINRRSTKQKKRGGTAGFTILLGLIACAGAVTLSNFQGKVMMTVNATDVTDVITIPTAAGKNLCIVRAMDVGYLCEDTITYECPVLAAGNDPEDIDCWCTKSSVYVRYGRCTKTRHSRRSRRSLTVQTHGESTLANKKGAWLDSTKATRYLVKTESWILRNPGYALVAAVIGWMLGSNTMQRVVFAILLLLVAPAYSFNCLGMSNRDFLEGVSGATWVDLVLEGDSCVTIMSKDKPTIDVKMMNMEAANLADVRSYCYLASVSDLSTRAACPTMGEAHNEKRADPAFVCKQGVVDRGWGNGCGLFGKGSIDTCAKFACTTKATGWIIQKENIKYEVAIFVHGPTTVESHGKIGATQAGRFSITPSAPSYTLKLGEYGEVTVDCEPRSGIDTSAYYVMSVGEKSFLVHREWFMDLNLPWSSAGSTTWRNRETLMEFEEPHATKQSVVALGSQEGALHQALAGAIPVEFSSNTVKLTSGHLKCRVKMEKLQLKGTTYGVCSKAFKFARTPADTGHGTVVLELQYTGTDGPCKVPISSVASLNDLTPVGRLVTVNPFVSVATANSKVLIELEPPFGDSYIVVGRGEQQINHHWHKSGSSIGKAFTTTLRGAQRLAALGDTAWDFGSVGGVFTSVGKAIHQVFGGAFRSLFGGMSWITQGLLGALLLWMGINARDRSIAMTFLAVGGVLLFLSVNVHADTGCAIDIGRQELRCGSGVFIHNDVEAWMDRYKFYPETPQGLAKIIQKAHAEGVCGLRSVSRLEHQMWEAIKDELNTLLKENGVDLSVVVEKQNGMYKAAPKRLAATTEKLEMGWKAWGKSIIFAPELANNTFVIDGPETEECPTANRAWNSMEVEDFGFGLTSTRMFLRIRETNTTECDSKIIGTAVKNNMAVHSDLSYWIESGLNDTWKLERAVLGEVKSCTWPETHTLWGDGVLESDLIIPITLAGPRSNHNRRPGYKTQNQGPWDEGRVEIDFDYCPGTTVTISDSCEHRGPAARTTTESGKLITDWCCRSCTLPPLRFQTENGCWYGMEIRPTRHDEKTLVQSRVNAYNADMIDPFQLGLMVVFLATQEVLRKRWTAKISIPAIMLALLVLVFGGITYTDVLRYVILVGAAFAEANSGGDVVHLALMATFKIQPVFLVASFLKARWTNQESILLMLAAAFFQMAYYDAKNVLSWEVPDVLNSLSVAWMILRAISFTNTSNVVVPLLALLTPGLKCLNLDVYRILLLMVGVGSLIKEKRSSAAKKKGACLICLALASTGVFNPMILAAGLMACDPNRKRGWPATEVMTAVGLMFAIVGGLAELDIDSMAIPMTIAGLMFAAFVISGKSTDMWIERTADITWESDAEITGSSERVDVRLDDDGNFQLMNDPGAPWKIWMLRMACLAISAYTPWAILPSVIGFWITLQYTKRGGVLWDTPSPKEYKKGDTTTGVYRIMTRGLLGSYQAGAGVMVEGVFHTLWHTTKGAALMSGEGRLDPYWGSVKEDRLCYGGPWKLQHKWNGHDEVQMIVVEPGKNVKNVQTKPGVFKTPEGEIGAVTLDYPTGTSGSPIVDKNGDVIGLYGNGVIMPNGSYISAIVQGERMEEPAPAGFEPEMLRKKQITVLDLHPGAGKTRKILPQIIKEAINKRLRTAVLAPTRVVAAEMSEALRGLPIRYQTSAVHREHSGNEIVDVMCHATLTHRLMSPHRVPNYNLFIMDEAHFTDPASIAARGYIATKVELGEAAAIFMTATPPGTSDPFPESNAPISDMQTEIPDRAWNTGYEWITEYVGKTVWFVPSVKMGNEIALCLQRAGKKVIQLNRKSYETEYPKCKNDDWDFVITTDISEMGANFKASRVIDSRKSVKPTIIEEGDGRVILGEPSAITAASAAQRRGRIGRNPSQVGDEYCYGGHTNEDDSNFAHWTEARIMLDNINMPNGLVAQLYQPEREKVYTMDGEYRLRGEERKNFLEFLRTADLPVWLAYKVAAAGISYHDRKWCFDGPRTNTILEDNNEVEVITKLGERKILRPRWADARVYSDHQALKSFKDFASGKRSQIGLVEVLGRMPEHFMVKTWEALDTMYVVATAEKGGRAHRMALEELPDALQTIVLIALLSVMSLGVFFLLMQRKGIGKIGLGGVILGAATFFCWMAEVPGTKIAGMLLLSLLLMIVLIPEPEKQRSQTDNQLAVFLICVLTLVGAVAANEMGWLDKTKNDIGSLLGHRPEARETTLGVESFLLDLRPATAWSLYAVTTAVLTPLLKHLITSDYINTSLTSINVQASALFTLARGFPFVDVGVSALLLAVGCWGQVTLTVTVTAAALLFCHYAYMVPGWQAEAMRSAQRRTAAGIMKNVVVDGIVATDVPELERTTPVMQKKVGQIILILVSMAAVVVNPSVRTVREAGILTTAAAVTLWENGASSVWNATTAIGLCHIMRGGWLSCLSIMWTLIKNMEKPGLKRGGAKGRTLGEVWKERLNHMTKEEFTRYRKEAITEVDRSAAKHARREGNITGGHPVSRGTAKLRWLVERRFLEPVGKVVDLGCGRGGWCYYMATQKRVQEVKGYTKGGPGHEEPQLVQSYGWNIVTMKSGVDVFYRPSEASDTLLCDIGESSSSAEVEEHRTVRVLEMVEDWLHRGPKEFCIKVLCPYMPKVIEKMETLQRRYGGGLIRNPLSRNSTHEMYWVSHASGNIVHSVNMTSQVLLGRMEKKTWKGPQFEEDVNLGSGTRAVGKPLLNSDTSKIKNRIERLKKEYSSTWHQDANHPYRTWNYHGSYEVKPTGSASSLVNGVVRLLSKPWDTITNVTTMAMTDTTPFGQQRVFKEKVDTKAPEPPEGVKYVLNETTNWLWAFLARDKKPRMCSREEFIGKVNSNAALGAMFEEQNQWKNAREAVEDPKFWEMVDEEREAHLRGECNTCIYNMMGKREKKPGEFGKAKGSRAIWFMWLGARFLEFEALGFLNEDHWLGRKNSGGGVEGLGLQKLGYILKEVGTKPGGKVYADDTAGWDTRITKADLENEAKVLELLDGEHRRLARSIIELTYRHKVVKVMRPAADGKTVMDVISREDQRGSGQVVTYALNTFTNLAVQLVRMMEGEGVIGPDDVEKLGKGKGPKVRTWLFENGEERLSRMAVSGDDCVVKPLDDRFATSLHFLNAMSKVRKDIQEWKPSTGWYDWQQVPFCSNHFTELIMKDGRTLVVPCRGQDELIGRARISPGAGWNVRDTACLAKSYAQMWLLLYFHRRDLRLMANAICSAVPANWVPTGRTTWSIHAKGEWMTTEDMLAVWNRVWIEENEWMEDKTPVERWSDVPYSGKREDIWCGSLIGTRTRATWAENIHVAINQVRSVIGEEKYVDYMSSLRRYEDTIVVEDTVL

[4] = GSH reactivity of the compound assessed as half life by RP-HPLC analysis
[5] = tested on: Escherichia coli; assay: Induction of covalent MetAP enzyme adduct formation at 300 uM after 1 hr by ESI-MS analysis
Method in brief: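 E. coli MetAP (25 μM) was incubated with 300 μM compound for 60 min at 37 °C in 50 mM NH4HCO3, pH 7.9, with 200 μM CoCl2. Untreated enzyme served as control. Samples were spin-desalted on Sephadex G-25 and analysed by flow-injection ESI-MS in positive mode (isocratic water/acetonitrile 95/5 with 0.1% formic acid), looking for covalent adducts.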

[6] = tested on: Escherichia coli; assay: Induction of covalent MurE enzyme adduct formation preincubated with UNAG substrate for 10 mins compound treated at 300 uM after 1 hr by ESI-MS analysis
[7] = tested on: Escherichia coli; assay: Induction of covalent MurA enzyme adduct formation preincubated with UNAG substrate for 10 mins compound treated at 300 uM after 1 hr by ESI-MS analysis
Method in brief: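 E. coli MurA (25 μM) preincubated with UNAG 300 μM for 10 min at 37 °C, then test compound added at 300 μM. Incubation ran 60 min at 37 °C in 50 mM NH₄HCO₃, pH 7.9. Samples were spin-desalted on Sephadex G-25, then analysed by flow-injection positive-mode ESI-MS for enzyme adducts. Untreated enzyme served as control.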

[8] = molecular target: Methionine aminopeptidase 1 (Homo sapiens) (UniProt P53582); assay: Inhibition of human MetAP at 25 uM after 20 mins by HPLC analysis
Method in brief: (§2)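 Endpoint assay. Enzyme (50 nM) was preincubated with 25 μM compound for 20 min at 37 °C in 50 mM Tris pH 7.5, 100 mM NaCl, 100 μM CoCl2, 0.075% BSA. MGMM substrate (400 μM) was then added for 15 min (human MetAP-1) or 20 min (E. coli MetAP). Reactions were stopped with TFA. GMM product was quantified by RP-HPLC, UV 214 nm. Triplicate.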

[9] = tested on: Escherichia coli; assay: Inhibition of wild-type Escherichia coli MurB compound preincubated for 10 mins before substrate addition at 25 uM measured after 15 mins by LC-MS method; method in brief: as §1
[10] = GSH reactivity of the compound assessed as adducts formation by RP-HPLC analysis
Method in brief: (§3)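 Fresh aqueous glutathione (10 mM solution) was added to 50 mM Tris-maleate buffer, pH 7.5. The reaction was started with compound from 10 mM DMSO stock (final 250 μM). Mixtures were followed by reversed-phase HPLC on an ODS column with a gradient to 100% B; rate constants are given in l·mol⁻¹·s⁻¹.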

[11] = tested on: Escherichia coli; assay: Inhibition of wild-type Escherichia coli MurA compound preincubated for 10 mins before substrate addition at 25 uM measured after 15 mins by LC-MS method
[12] = molecular target: Genome polyprotein (dengue virus type 2) (UniProt P12823); assay: Inhibition of Dengue virus serotype 2 NS2B-NS3 protease at 50 uM
[13] = tested on: Escherichia coli; assay: Inhibition of wild-type Escherichia coli MurC compound preincubated for 10 mins before substrate addition at 25 uM measured after 15 mins by LC-MS method; method in brief: as §1
[14] = tested on: HeLa; assay: Cytotoxicity against human HeLa cells assessed as reduction in cell viability after 24 hrs by CellTiter-Blue assay; format: cell-based
Method in brief: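 HeLa cells seeded in triplicate at 5×10^3 cells/well and grown 24 h at 37 °C/5% CO2. Compounds at varying concentrations were added as a 2x stock in phenol-red-free DMEM with FBS, penicillin/streptomycin, sodium pyruvate and L-glutamine, then left 24 h. Medium was replaced with CellTiter-Blue medium for 3 h. A570/A610 was read after background subtraction, as % of untreated controls; EC50 derived.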

[15] = tested on: Escherichia coli; assay: Inhibition of Escherichia coli MetAP at 25 uM after 20 mins by HPLC analysis; method in brief: as §2
[16] = tested on: Escherichia coli; assay: Inhibition of wild-type Escherichia coli MurD compound preincubated for 10 mins before substrate addition at 25 uM measured after 15 mins by LC-MS method; method in brief: as §1
[17] = tested on: Escherichia coli; assay: Inhibition of wild-type Escherichia coli MurF compound preincubated for 10 mins before substrate addition at 25 uM measured after 15 mins by LC-MS method; method in brief: as §1
[18] = tested on: Escherichia coli; assay: Induction of covalent MurB enzyme adduct formation preincubated with UNAG substrate for 10 mins compound treated at 300 uM after 1 hr by ESI-MS analysis
[19] = GSH reactivity of the compound assessed as adducts formation meaured over 3 hrs by RP-HPLC analysis; method in brief: as §3

SMILES	inhibition [1] [%]	inhibition [2] [%]	inhibition [3] [%]	T1/2 [4] [h]	Activity [5] [L/mol/s]	Activity [6] [L/mol/s]	Activity [7]	inhibition [8] [%]	inhibition [9] [%]	Activity [10] [L/mol/s]	inhibition [11] [%]	inhibition [12] [%]	inhibition [13] [%]	EC50 [14] [µM]	inhibition [15] [%]	inhibition [16] [%]	inhibition [17] [%]	Activity [18] [L/mol/s]	Activity [19] [%]
O=C(Nc1ccccc1)C1CC(Br)=NO1 (configuration not stated)	< 15	< 15	< 15	> 200	< 0.1	< 0.1	inactive	< 15	< 15	< 0.1	< 15	< 15	< 15	> 100	< 15	< 15	< 15		
O=C(Nc1ccc(F)cc1)n1ccnc1	< 15	< 15	< 15					< 15	< 15	< 0.1	28	< 15	< 15		< 15	< 15	< 15	< 0.1	
N#CCC(=O)Nc1ccccc1	23	< 15	< 15		< 0.1	< 0.1	inactive	< 15	< 15	< 0.1	< 15	< 15	< 15	> 100	< 15	< 15	< 15		
O=C(Nc1ccc([N+](=O)[O-])cc1)C1CC(Br)=NO1 (configuration not stated)	44	< 15	< 15	> 200	< 0.1	< 0.1		< 15	< 15	< 0.1	< 15	< 15	< 15	73.4	28	< 15	< 15	< 0.1	
O=C(CCl)Nc1ccccc1	< 15	< 15	< 15		< 0.1	< 0.1	inactive	< 15	< 15	< 0.1	< 15	< 15	< 15	20.9	< 15	< 15	< 15		
C=CC(=O)Nc1ccccc1	< 15	< 15	< 15		< 0.1	< 0.1	inactive	< 15	< 15	< 0.1	< 15	< 15	< 15	> 100	< 15	< 15	< 15		< 5
O=C(Nc1ccccc1)n1ccnc1 [IMIDAZOLE-1-CARBOXYLIC ACID PHENYLAMIDE]	< 15	< 15	< 15		< 0.1	< 0.1	inactive	< 15	< 15	< 0.1	< 15	< 15	< 15	> 100	< 15	< 15	< 15		
